Reference: ChEMBL document CHEMBL2150991, “Synthesis of novel N-branched acyclic nucleoside phosphonates as potent and selective inhibitors of human, Plasmodium falciparum and Plasmodium vivax 6-oxopurine phosphoribosyltransferases” (J Med Chem, 2012)
Values after ≈ are worked out from the molar mass of the structure shown.

Legend:
[1] = Inhibition of Plasmodium vivax HGPRT using Prib-PP as substrate by spectrophotometric assay in presence of guanine
In short: (§1)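 Continuous spectrophotometric assay at 25 °C in 0.1 M Tris-HCl, 10 mM MgCl₂, pH 7.4. PRib-PP is the variable substrate. Guanine is held fixed at a saturating 60 μM. Values are apparent Ki, since only one concentration of the second substrate was used. Each was calculated from Km(app) = Km(1 + [I]/Ki(app)).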

[2] = Cytotoxicity against human HEL cells; type: cell-based
[3] = Cytotoxicity african green monkey Vero cells; type: cell-based; conditions: chlorocebus sabaeus
[4] = Inhibition of Plasmodium falciparum recombinant HGPRT expressed in Escherichia coli using Prib-PP as substrate by spectrophotometric assay in presence of guanine; in short: as §1
[5] = Cytostatic activity against human HeLaS3 cells; type: ADME, cell-based; conditions: hela s3
L1210 = assay: Cytostatic activity against mouse L1210 cells; type: ADME, cell-based
[6] = molecular target: T1, Hypoxanthine-guanine phosphoribosyltransferase (Homo sapiens, UniProt P00492); assay: Inhibition of human HGPRT using Prib-PP as substrate by spectrophotometric assay in presence of guanine; in short: as §1
T1 sequence (P00492 whole entry): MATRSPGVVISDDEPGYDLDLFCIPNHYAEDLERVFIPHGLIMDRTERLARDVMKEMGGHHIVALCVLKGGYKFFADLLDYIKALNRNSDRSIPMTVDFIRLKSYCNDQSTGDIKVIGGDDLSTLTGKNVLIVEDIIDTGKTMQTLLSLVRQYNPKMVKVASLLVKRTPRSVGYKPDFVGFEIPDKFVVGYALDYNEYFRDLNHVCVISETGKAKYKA

CCRF-CEM = assay: Cytostatic activity against human CCRF-CEM cells; type: ADME, cell-based
HL-60 = assay: Cytostatic activity against human HL60 cells; type: ADME, cell-based
[7] = Cytotoxicity against cat CRFK cells; type: cell-based, Felis catus

SMILES | Ki [1] [nM] | CC50 [2] [µg/mL] | CC50 [3] [µg/mL] | Ki [4] [nM] | Activity [5] | Activity (L1210) | Ki [6] [nM] | Activity (CCRF-CEM) | Activity (HL-60) | CC50 [7] [µg/mL]
CCOC(=O)CN(CCn1cnc2c(=O)[nH]cnc21)CCP(=O)(O)O | 11000 | > 100 | > 100 | 1900 | Non-toxic | Non-toxic | 2600 | Non-toxic | Non-toxic | > 100
O=c1[nH]cnc2c1ncn2CCN(CCO)CCP(=O)(O)O | 21000 | > 100 | > 100 | 2600 | Non-toxic | Non-toxic | 5500 | Non-toxic | Non-toxic | > 100
Nc1nc2c(ncn2CCN(CCC(=O)O)CCP(=O)(O)O)c(=O)[nH]1 | 50 | > 100 | > 100 | 200 | Non-toxic | Non-toxic | 150 | Non-toxic | Non-toxic | > 100
N#CCCN(CCn1cnc2c(=O)[nH]cnc21)CCP(=O)(O)O | 700 | > 100 | > 100 | 200 | Non-toxic | Non-toxic | 2400 | Non-toxic | Non-toxic | > 100
N#CCCCN(CCn1cnc2c(=O)[nH]cnc21)CCP(=O)(O)O | > 230000 | > 100 | > 100 | 6000 | Non-toxic | Non-toxic | 29000 | Non-toxic | Non-toxic | > 100
N#CCN(CCn1cnc2c(=O)[nH]cnc21)CCP(=O)(O)O | 47000 | > 100 | > 100 | ≥ 250000 | Non-toxic | Non-toxic | 35000 | Non-toxic | Non-toxic | > 100
Nc1nc2c(ncn2CCN(CCCC(=O)O)CCP(=O)(O)O)c(=O)[nH]1 | 25000 | > 100 | > 100 | – | Non-toxic | Non-toxic | 100 | Non-toxic | Non-toxic | > 100
Nc1nc2c(ncn2CCNCCP(=O)(O)O)c(=O)[nH]1 | 11000 | > 100 | – | 16000 | Non-toxic | Non-toxic | – | Non-toxic | Non-toxic | –
COC(=O)CCCN(CCn1cnc2c(=O)[nH]cnc21)CCP(=O)(O)O | > 250000 | > 100 | > 100 | ≥ 220000 | Non-toxic | Non-toxic | 22000 | Non-toxic | Non-toxic | > 100
COC(=O)CCN(CCn1cnc2c(=O)[nH]cnc21)CCP(=O)(O)O | 21000 | > 100 | > 100 | 100 | Non-toxic | Non-toxic | > 200000 | Non-toxic | Non-toxic | > 100
O=C(O)CCN(CCn1cnc2c(=O)[nH]cnc21)CCP(=O)(O)O | 41000 | > 100 | > 100 | 400 | Non-toxic | Non-toxic | > 240000 | Non-toxic | Non-toxic | > 100
CCOC(=O)CN(CCn1cnc2c(=O)[nH]c(N)nc21)CCP(=O)(O)O | 1500 | > 100 | > 100 | 1700 | Non-toxic | Non-toxic | 100 | Non-toxic | Non-toxic | > 100
O=C(O)CCCN(CCn1cnc2c(=O)[nH]cnc21)CCP(=O)(O)O | 1600 | > 100 | > 100 | ≥ 210000 | Non-toxic | Non-toxic | 5400 | Non-toxic | Non-toxic | > 100
N#CCCN(CCn1cnc2c(=O)[nH]c(N)nc21)CCP(=O)(O)O | 300 | > 100 | > 100 | 200 | Non-toxic | Non-toxic | 70 | Non-toxic | Non-toxic | > 100
COC(=O)CCN(CCn1cnc2c(=O)[nH]c(N)nc21)CCP(=O)(O)O | 4000 | > 100 | > 100 | 100 | Non-toxic | Non-toxic | 500 | Non-toxic | Non-toxic | > 100
N#CCCCN(CCn1cnc2c(=O)[nH]c(N)nc21)CCP(=O)(O)O | 8000 | > 100 | > 100 | 4000 | Non-toxic | Non-toxic | 600 | Non-toxic | Non-toxic | > 100
Nc1nc2c(ncn2CCN(CCP(=O)(O)O)CCP(=O)(O)O)c(=O)[nH]1 | 900 | > 100 | > 100 | 300 | Non-toxic | Non-toxic | 200 | Non-toxic | Non-toxic | > 100
O=c1[nH]cnc2c1ncn2CCNCCP(=O)(O)O | ≥ 250000 | > 100 | – | ≥ 200000 | Non-toxic | Non-toxic | – | Non-toxic | Non-toxic | –
Nc1nc2c(ncn2CCN(CCO)CCP(=O)(O)O)c(=O)[nH]1 | 1400 | > 100 | – | 200 | Non-toxic | Non-toxic | 70 | Non-toxic | Non-toxic | –
COC(=O)CCCN(CCn1cnc2c(=O)[nH]c(N)nc21)CCP(=O)(O)O | > 200000 | > 100 | > 100 | 1300 | Non-toxic | Non-toxic | 100 | Non-toxic | Non-toxic | > 100
O=c1[nH]cnc2c1ncn2CCN(CCP(=O)(O)O)CCP(=O)(O)O | 13000 | > 100 | > 100 | – | Non-toxic | Non-toxic | 3000 | Non-toxic | Non-toxic | > 100
N#CCN(CCn1cnc2c(=O)[nH]c(N)nc21)CCP(=O)(O)O | – | 53 (≈ 155 µM) | > 100 | – | Non-toxic | Non-toxic | – | Non-toxic | Non-toxic | > 100
Nc1nc2c(ncn2CCN(CCP(=O)(O)O)CC(=O)O)c(=O)[nH]1 | 28000 | > 100 | > 100 | 700 | Non-toxic | Non-toxic | 1400 | Non-toxic | Non-toxic | > 100
O=C(O)CN(CCn1cnc2c(=O)[nH]cnc21)CCP(=O)(O)O | 178000 | > 100 | > 100 | – | Non-toxic | Non-toxic | 32000 | Non-toxic | Non-toxic | > 100
